According to ChEMBL document CHEMBL1275502, “Establishing in vitro-in vivo correlations for Aspergillus fumigatus: the challenge of azoles versus echinocandins” (2008):
Converted amounts (≈) assume the structure as drawn. The source made the active and inactive calls. The rule behind the calls is not given here.

What was measured:
[1] = test system: Aspergillus fumigatus; experiment: Antimicrobial activity against Aspergillus fumigatus isolate DK by microdilution method; assay type: functional; conditions: read-out: MEC
Method in brief: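 Broth microdilution by the EUCAST method for spore-forming moulds (C. krusei ATCC 6258 control), also a modified EUCAST version with 5 × 10⁴ cells/ml inoculum. Spore-inoculated plates incubated at 35°C for 24 to 48 h, read visually and spectrophotometrically. Azole MIC = lowest dilution giving no growth, ignoring single surface colonies. Echinocandin MEC = lowest concentration giving aberrant growth.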

[2] = test system: Aspergillus fumigatus; experiment: Antimicrobial activity against Aspergillus fumigatus isolate DK by Etest method; assay type: functional
Method in brief: (§1)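 Etest on RPMI 1640-2% glucose agar plates, run per the manufacturer's recommendations. Caspofungin Etest end point read after 2 days of incubation.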

[3] = test system: Aspergillus fumigatus; experiment: Antimicrobial activity against Aspergillus fumigatus isolate DK infected in NMRI mouse assessed as survival rate at 2.25 mg/kg, ip; assay type: functional; conditions: route intraperitoneal
Method in brief: (§2)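 NMRI mice (26 to 30 g) immunosuppressed with cyclophosphamide i.p., 200 mg/kg day −3 and 100 mg/kg day 0. Challenged i.v. on day 0 with 1.5 × 10⁵ CFU in groups of 10 to 13. Dosed in 0.25 ml on days 1 to 4 and 7 to 10: caspofungin i.p., posaconazole orally, or glucose i.p. as control. Scored daily. Survivors killed day 11. AT isolate run in two experiments.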

[4] = test system: Aspergillus fumigatus; experiment: Antimicrobial activity against Aspergillus fumigatus isolate AT by Etest method; assay type: functional, organism-based; method in brief: as §1
[5] = test system: Aspergillus fumigatus; experiment: Antimicrobial activity against Aspergillus fumigatus isolate AT assessed as partial growth inhibition by microdilution method; assay type: functional, organism-based
Method in brief: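 Broth microdilution MEC by EUCAST and CLSI methods (one lab used a modified EUCAST inoculum of 5 × 10⁴ cells/ml). Plates inoculated with spores and incubated at 35°C for 24 to 48 h. MEC taken as the lowest concentration giving aberrant growth, read by light microscopy.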

[6] = test system: Aspergillus fumigatus; experiment: Antimicrobial activity against Aspergillus fumigatus isolate AT infected in NMRI mouse assessed as survival rate at 2.25 mg/kg, ip; assay type: functional; conditions: route intraperitoneal; method in brief: as §2
[7] = test system: Aspergillus fumigatus; experiment: Antimicrobial activity against Aspergillus fumigatus isolate A29 by Etest method; assay type: functional
[8] = test system: Aspergillus fumigatus; experiment: Antimicrobial activity against Aspergillus fumigatus isolate AT assessed as amount of mannose in the alkali-insoluble fraction at 0.04 ug/ml; assay type: functional
Method in brief: (§3)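 Mycelia pretreated by culture with 0.04 μg/ml caspofungin. Cell wall boiled twice in Tris-EDTA-SDS-mercaptoethanol, then alkali-fractionated twice (1 M NaOH/0.05 M NaBH₄, 70°C). Alkali-insoluble fraction (100 μg) digested overnight at 37°C with recombinant endo-β(1,3)-glucanase LamA in pH 6.0 acetate buffer. Read by HPAEC and reducing-sugar assay; hexoses by GC with meso-inositol internal standard. Pretreated values are means of two samples.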

[9] = test system: Aspergillus fumigatus; experiment: Antimicrobial activity against Aspergillus fumigatus isolate AT assessed as amount of glucose in the alkali-insoluble fraction at 0.04 ug/ml; assay type: functional; method in brief: as §3
[10] = test system: Aspergillus fumigatus; experiment: Antimicrobial activity against Aspergillus fumigatus isolate AT assessed as amount of galactose in the alkali-insoluble fraction at 0.04 ug/ml; assay type: functional; method in brief: as §3
[11] = test system: Aspergillus fumigatus; experiment: Antimicrobial activity against Aspergillus fumigatus isolate AT assessed as amount of beta-(1,3)-glucan at 0.04 ug/ml; assay type: functional; method in brief: as §3
[12] = test system: Aspergillus fumigatus; experiment: Ratio of FKS1 expression in Aspergillus fumigatus isolate AT to PMA1 expression in Aspergillus fumigatus ATCC 13073 at 0.25 ug/ml by RT-PCR; assay type: functional
Method in brief: (§4)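 Strains grown 24 h at 37°C with shaking (150 rpm) in RPMI 1640, with and without 0.25 μg/ml caspofungin. FKS1 transcript measured by real-time PCR, normalised to housekeeping genes (BTU, PMA1). Reported as the expression ratio of AT isolate to each reference strain.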

[13] = test system: Aspergillus fumigatus; experiment: Ratio of FKS1 expression in Aspergillus fumigatus isolate AT to BTU expression in Aspergillus fumigatus ATCC 13073 at 0.25 ug/ml by RT-PCR; assay type: functional; method in brief: as §4
[14] = test system: Aspergillus fumigatus; experiment: Ratio of FKS1 expression in Aspergillus fumigatus isolate AT to PMA1 expression in Aspergillus fumigatus 293 at 0.25 ug/ml by RT-PCR; assay type: functional; method in brief: as §4
[15] = test system: Aspergillus fumigatus; experiment: Ratio of FKS1 expression in Aspergillus fumigatus isolate AT to BTU expression in Aspergillus fumigatus 293 at 0.25 ug/ml by RT-PCR; assay type: functional; method in brief: as §4
[16] = test system: Aspergillus fumigatus; experiment: Antimicrobial activity against Aspergillus fumigatus isolate AT assessed as FKS1 expression by RT-PCR relative to control; assay type: functional, organism-based; method in brief: as §4
[17] = test system: Aspergillus fumigatus; experiment: Antimicrobial activity against Aspergillus fumigatus isolate AT infected in NMRI mouse assessed as reduction in galactomannan index relative to control; assay type: functional, organism-based
Method in brief: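 Mice (NMRI) immunosuppressed with cyclophosphamide i.p. (200 mg/kg day −3, 100 mg/kg day 0). Challenged i.v. on day 0 with 1.5 × 10⁵ CFU. Treated on days 1–4 and 7–10 with caspofungin i.p. 2.25 mg/kg, posaconazole orally 5 or 20 mg/kg, or glucose i.p. (controls). Serum galactomannan index measured by Platelia ELISA on day 11 in survivors.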

[18] = test system: Aspergillus fumigatus; experiment: Antimicrobial activity against Aspergillus fumigatus isolate DK infected in NMRI mouse assessed as survival rate at 5 mg/kg, po; assay type: functional; method in brief: as §2
[19] = test system: Aspergillus fumigatus; experiment: Antimicrobial activity against Aspergillus fumigatus isolate DK infected in NMRI mouse assessed as survival rate at 20 mg/kg, po; assay type: functional; method in brief: as §2
[20] = test system: Aspergillus fumigatus; experiment: Antimicrobial activity against Aspergillus fumigatus isolate AT infected in NMRI mouse assessed as survival rate at 5 mg/kg, po; assay type: functional; method in brief: as §2
[21] = test system: Aspergillus fumigatus; experiment: Antimicrobial activity against Aspergillus fumigatus isolate AT infected in NMRI mouse assessed as survival rate at 20 mg/kg, po; assay type: functional; method in brief: as §2

For `CC[C@H](C)C[C@H](C)CCCCCCCCC(=O)N[C@H]1C[C@@H](O)[C@@H](NCCN)NC(=O)[C@@H]2[C@@H](O)CCN2C(=O)[C@H]([C@H](O)CCN)NC(=O)[C@H]([C@H](O)[C@@H](O)c2ccc(O)cc2)NC(=O)[C@@H]2C[C@@H](O)CN2C(=O)[C@H]([C@@H](C)O)NC1=O` [CASPOFUNGIN], the minimal effective concentration [1] was 0.25 µg/mL, the Activity [2] was 0.125 µg/mL and the survival at 2.25 mg/kg [3] was 100%. The Activity [4] was “inactive”, the Activity [5] was “Active” and the survival at 2.25 mg/kg [6] was 25%. The MIC [7] was 0.094 µg/mL (≈ 0.086 µM), the minimal effective concentration ([7]; in the assay text read “by microdilution method” for “by Etest method”, read-out: MEC) was 0.04 µg/mL and the Activity [8] was 10%. The Activity [9] was 74%, the Activity [10] was 16% and the Activity [11] was 81%. The Ratio [12] was 3.5, the Ratio [13] was 3.41 and the Ratio [14] was 2.9. The Ratio [15] was 2.78, the Activity [16] was “inactive” and the Activity [17] was “Active”.
`CC[C@@H]([C@H](C)O)n1ncn(-c2ccc(N3CCN(c4ccc(OC[C@@H]5CO[C@@](Cn6cncn6)(c6ccc(F)cc6F)C5)cc4)CC3)cc2)c1=O` [POSACONAZOLE] gave a survival at 5 mg/kg [18] of 16.7%, a survival at 20 mg/kg [19] of 25% and a survival at 5 mg/kg [20] of 70%. The survival at 20 mg/kg [21] was 75%.
